Measurements: article PMC8861878 (The Journal of pharmacy and pharmacology, 2020)

What was measured:
[1] = target: T1, UGT1A1 (Homo sapiens, UniProt P22309); format: in vitro ADME; conditions: β-estradiol 50 μM; individual HLM n = 9; Pearson; P = 0.014
T1 sequence (P22309 26-533): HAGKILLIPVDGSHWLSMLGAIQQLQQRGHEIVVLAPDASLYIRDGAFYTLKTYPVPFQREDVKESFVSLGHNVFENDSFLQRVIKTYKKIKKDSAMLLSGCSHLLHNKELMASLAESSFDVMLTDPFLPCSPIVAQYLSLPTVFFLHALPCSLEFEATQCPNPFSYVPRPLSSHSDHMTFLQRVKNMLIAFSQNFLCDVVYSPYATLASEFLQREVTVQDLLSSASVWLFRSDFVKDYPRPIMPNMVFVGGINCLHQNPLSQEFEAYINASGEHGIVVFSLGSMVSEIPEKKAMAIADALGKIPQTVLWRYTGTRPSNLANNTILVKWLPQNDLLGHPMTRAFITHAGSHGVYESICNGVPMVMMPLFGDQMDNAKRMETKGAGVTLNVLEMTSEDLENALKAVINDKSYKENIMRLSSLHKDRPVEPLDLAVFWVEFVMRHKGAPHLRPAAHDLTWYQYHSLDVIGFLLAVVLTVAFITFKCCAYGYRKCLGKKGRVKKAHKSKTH
Method in brief: (§1)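 UDPGA-supplemented individual human liver microsomes (n = 9) in 100 μl Tris-HCl 50 mM pH 7.4 with alamethicin 22 μg/ml, D-saccharic-1,4-lactone 4.4 mM and UDPGA 3.5 mM. Incubated 37 °C for 60 min, stopped with ice-cold acetonitrile, centrifuged, supernatant analysed by UHPLC. Test compound glucuronidation rates correlated with probe glucuronidation across donors by Pearson analysis.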

[2] = target: T2, UGT1A9 (Homo sapiens, UniProt O60656); format: in vitro ADME; conditions: propofol 500 μM; individual HLM n = 9; Pearson; P = 0.016
T2 sequence (O60656 26-530): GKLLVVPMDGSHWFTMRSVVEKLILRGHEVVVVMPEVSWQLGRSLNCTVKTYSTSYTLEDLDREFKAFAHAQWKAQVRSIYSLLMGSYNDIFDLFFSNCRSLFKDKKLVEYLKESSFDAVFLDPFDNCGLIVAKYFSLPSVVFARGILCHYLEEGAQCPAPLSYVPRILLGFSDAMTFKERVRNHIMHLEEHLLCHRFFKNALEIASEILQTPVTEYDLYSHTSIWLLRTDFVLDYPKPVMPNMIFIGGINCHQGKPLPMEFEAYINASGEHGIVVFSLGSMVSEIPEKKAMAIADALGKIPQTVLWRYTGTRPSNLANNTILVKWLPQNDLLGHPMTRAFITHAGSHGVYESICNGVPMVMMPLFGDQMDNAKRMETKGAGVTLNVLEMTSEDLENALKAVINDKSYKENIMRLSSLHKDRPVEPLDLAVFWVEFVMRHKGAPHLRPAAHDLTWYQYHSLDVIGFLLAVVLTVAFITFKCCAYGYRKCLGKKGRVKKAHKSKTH
Method in brief: as §1

[3] = substrate: CC(C)=CCc1c(O)ccc2c1O[C@H](c1ccc(O)cc1)CC2=O; experiment: not read; conditions: substrate inhibition model, pH 7.4, 37.0 °C
[4] = substrate: CC(C)=CCc1c(O)ccc2c1O[C@H](c1ccc(O)cc1)CC2=O; experiment: cells, lysate or membranes named; format: in vitro ADME, human; conditions: pH 7.4, 37.0 °C
[5] = other: formation of G1, substrate inhibition model
[6] = other: formation of G2, substrate inhibition model

CC(C)=CCc1c(O[C@@H]2O[C@H](C(=O)O)[C@@H](O)[C@H](O)[C@H]2O)ccc2c1O[C@H](c1ccc(O)cc1)CC2=O [G1, isobavachin-7-O-glucuronide]
correlation factor r [1]: 0.774
correlation factor r [2]: 0.767

B1: CYP1A2 (Homo sapiens) (protein)
chain: MALSQSVPFSATELLLASAIFCLVFWVLKGLRPRVPKGLKSPPEPWGWPLLGHVLTLGKNPHLALSRMSQRYGDVLQIRIGSTPVLVLSRLDTIRQALVRQGDDFKGRPDLYTSTLITDGQSLTFSTDSGPVWAARRRLAQNALNTFSIASDPASSSSCYLEEHVSKEAKALISRLQELMAGPGHFDPYNQVVVSVANVIGAMCFGQHFPESSDEMLSLVKNTHEFVETASSGNPLDFFPILRYLPNPALQRFKAFNQRFLWFLQKTVQEHYQDFDKNSVRDITGALFKHSKKGPRASGNLIPQEKIVNLVNDIFGAGFDTVTTAISWSLMYLVTKPEIQRKIQKELDTVIGRERRPRLSDRPQLPYLEAFILETFRHSSFLPFTIPHSTTRDTTLNGFYIPKKCCVFVNQWQVNHDPELWEDPSEFRPERFLTADGTAINKPLSEKMMLFGMGKRRCIGEVLAKWEIFLFLAILLQQLEFSVPPGVKVDLTPIYGLTMKHARCEHVQARLRFSIN
K0.5 ([3]; other: formation of M1): 5.08 ± 0.54 µM
Vmax ([3]; other: formation of M1): 0.000312 µmol/min/mg
Vmax/Km ([3]; other: formation of M1): 61.4 µL/min/mg
K0.5 ([3]; other: formation of M3): 19.81 ± 9.47 µM
Vmax ([3]; other: formation of M3): 0.000173 µmol/min/mg
Vmax/Km ([3]; other: formation of M3): 8.75 µL/min/mg

B2: CYP2C19 (Homo sapiens) (protein)
chain: MDPFVVLVLCLSCLLLLSIWRQSSGRGKLPPGPTPLPVIGNILQIDIKDVSKSLTNLSKIYGPVFTLYFGLERMVVLHGYEVVKEALIDLGEEFSGRGHFPLAERANRGFGIVFSNGKRWKEIRRFSLMTLRNFGMGKRSIEDRVQEEARCLVEELRKTKASPCDPTFILGCAPCNVICSIIFQKRFDYKDQQFLNLMEKLNENIRIVSTPWIQICNNFPTIIDYFPGTHNKLLKNLAFMESDILEKVKEHQESMDINNPRDFIDCFLIKMEKEKQNQQSEFTIENLVITAADLLGAGTETTSTTLRYALLLLLKHPEVTAKVQEEIERVIGRNRSPCMQDRGHMPYTDAVVHEVQRYIDLIPTSLPHAVTCDVKFRNYLIPKGTTILTSLTSVLHDNKEFPNPEMFDPRHFLDEGGNFKKSNYFMPFSAGKRICVGEGLARMELFLFLTFILQNFNLKSLIDPKDLDTTPVVNGFASVPPFYQLCFIPV
K0.5 ([3]; other: formation of M1): 56.54 ± 16.3 µM
Vmax ([3]; other: formation of M1): 0.00252 µmol/min/mg
Vmax/Km ([3]; other: formation of M1): 44.5 µL/min/mg
K0.5 ([3]; other: formation of M3): 16.81 ± 5.02 µM
Vmax ([3]; other: formation of M3): 0.0013 µmol/min/mg
Vmax/Km ([3]; other: formation of M3): 77.3 µL/min/mg

B3: UGT1A1 (Homo sapiens) (protein)
chain: T1 sequence (P22309 26-533)
K0.5 [4, 5]: 41.84 ± 8.25 µM

B4: UGT1A6 (Homo sapiens) (protein)
chain: DKLLVVPQDGSHWLSMKDIVEVLSDRGHEIVVVVPEVNLLLKESKYYTRKIYPVPYDQEELKNRYQSFGNNHFAERSFLTAPQTEYRNNMIVIGLYFINCQSLLQDRDTLNFFKESKFDALFTDPALPCGVILAEYLGLPSVYLFRGFPCSLEHTFSRSPDPVSYIPRCYTKFSDHMTFSQRVANFLVNLLEPYLFYCLFSKYEELASAVLKRDVDIITLYQKVSVWLLRYDFVLEYPRPVMPNMVFIGGINCKKRKDLSQEFEAYINASGEHGIVVFSLGSMVSEIPEKKAMAIADALGKIPQTVLWRYTGTRPSNLANNTILVKWLPQNDLLGHPMTRAFITHAGSHGVYESICNGVPMVMMPLFGDQMDNAKRMETKGAGVTLNVLEMTSEDLENALKAVINDKSYKENIMRLSSLHKDRPVEPLDLAVFWVEFVMRHKGAPHLRPAAHDLTWYQYHSLDVIGFLLAVVLTVAFITFKCCAYGYRKCLGKKGRVKKAHKSKTH
K0.5 [4, 5]: 67.66 ± 16.32 µM
Vmax [4, 5]: 0.00382 µmol/min/mg
Vmax/Km [4, 5]: 56.5 µL/min/mg
K0.5 [4, 6]: 31.85 ± 6.28 µM
Vmax [4, 6]: 0.000342 µmol/min/mg
Vmax/Km [4, 6]: 10.7 µL/min/mg

B5: UGT1A7 (Homo sapiens) (protein)
chain: GKLLVVPMDGSHWFTMQSVVEKLILRGHEVVVVMPEVSWQLGRSLNCTVKTYSTSYTLEDQDREFMVFADARWTAPLRSAFSLLTSSSNGIFDLFFSNCRSLFNDRKLVEYLKESCFDAVFLDPFDACGLIVAKYFSLPSVVFARGIFCHYLEEGAQCPAPLSYVPRLLLGFSDAMTFKERVWNHIMHLEEHLFCPYFFKNVLEIASEILQTPVTAYDLYSHTSIWLLRTDFVLEYPKPVMPNMIFIGGINCHQGKPVPMEFEAYINASGEHGIVVFSLGSMVSEIPEKKAMAIADALGKIPQTVLWRYTGTRPSNLANNTILVKWLPQNDLLGHPMTRAFITHAGSHGVYESICNGVPMVMMPLFGDQMDNAKRMETKGAGVTLNVLEMTSEDLENALKAVINDKSYKENIMRLSSLHKDRPVEPLDLAVFWVEFVMRHKGAPHLRPAAHDLTWYQYHSLDVIGFLLAVVLTVAFITFKCCAYGYRKCLGKKGRVKKAHKSKTH
K0.5 [4, 5]: 32.91 ± 5.76 µM

B6: UGT1A8 (Homo sapiens) (protein)
chain: GKLLVVPMDGSHWFTMQSVVEKLILRGHEVVVVMPEVSWQLGKSLNCTVKTYSTSYTLEDLDREFMDFADAQWKAQVRSLFSLFLSSSNGFFNLFFSHCRSLFNDRKLVEYLKESSFDAVFLDPFDACGLIVAKYFSLPSVVFARGIACHYLEEGAQCPAPLSYVPRILLGFSDAMTFKERVRNHIMHLEEHLFCQYFSKNALEIASEILQTPVTAYDLYSHTSIWLLRTDFVLDYPKPVMPNMIFIGGINCHQGKPLPMEFEAYINASGEHGIVVFSLGSMVSEIPEKKAMAIADALGKIPQTVLWRYTGTRPSNLANNTILVKWLPQNDLLGHPMTRAFITHAGSHGVYESICNGVPMVMMPLFGDQMDNAKRMETKGAGVTLNVLEMTSEDLENALKAVINDKSYKENIMRLSSLHKDRPVEPLDLAVFWVEFVMRHKGAPHLRPAAHDLTWYQYHSLDVIGFLLAVVLTVAFITFKCCAYGYRKCLGKKGRVKKAHKSKTH
K0.5 [4, 5]: 34.71 ± 6.45 µM

B7: UGT1A9 (Homo sapiens) (protein)
chain: T2 sequence (O60656 26-530)
K0.5 [4, 5]: 15.63 ± 3.12 µM

B8: UGT2B4 (Homo sapiens) (protein)
chain: GKVLVWPTEFSHWMNIKTILDELVQRGHEVTVLASSASISFDPNSPSTLKFEVYPVSLTKTEFEDIIKQLVKRWAELPKDTFWSYFSQVQEIMWTFNDILRKFCKDIVSNKKLMKKLQESRFDVVLADAVFPFGELLAELLKIPFVYSLRFSPGYAIEKHSGGLLFPPSYVPVVMSELSDQMTFIERVKNMIYVLYFEFWFQIFDMKKWDQFYSEVLGRPTTLSETMAKADIWLIRNYWDFQFPHPLLPNVEFVGGLHCKPAKPLPKEMEEFVQSSGENGVVVFSLGSMVSNTSEERANVIASALAKIPQKVLWRFDGNKPDTLGLNTRLYKWIPQNDLLGHPKTRAFITHGGANGIYEAIYHGIPMVGVPLFADQPDNIAHMKAKGAAVSLDFHTMSSTDLLNALKTVINDPLYKENAMKLSRIHHDQPVKPLDRAVFWIEFVMRHKGAKHLRVAAHDLTWFQYHSLDVTGFLLACVATVIFIITKCLFCVWKFVRTGKKGKRD
K0.5 ([4]; other: formation of G1, Michaelis–Menten model): 2.66 ± 0.28 µM
